Assay outcomes from PubChem.
SENP8 block-1: inhibitors of human SENP8 protease. Q96LD8. purified SENP8, Z-RLRGG-aminoluciferin cleavage, luminescence. inhibition, % at 10 µM. 1.2% of 330,000 active; in the data active = inhibition above about 50%
Platelet DG rel: modulates dense granule release in human platelets | human platelet-rich plasma, SFLLRN dense granule ATP release, luminescence | inhibition, %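 (compounds screened at 7.5 µM in platelet-rich plasma)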 | 0.22% of 300,000 active | AID 1663;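 active = mean replicate score, as percent of positive control, at or above 50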
SENP7 inh: inhibitors of human SENP7 protease; recombinant SENP7, Z-RLRGG-aminoluciferin luminescence, 40 min; 1.5% of 330,000 active; AID 434973; inhibition, % at 5 µM;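 active = inhibition above about 50% at the single test dose, limit read from the data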
Target sequence (Q9BQF6 706-1050 limits assumed): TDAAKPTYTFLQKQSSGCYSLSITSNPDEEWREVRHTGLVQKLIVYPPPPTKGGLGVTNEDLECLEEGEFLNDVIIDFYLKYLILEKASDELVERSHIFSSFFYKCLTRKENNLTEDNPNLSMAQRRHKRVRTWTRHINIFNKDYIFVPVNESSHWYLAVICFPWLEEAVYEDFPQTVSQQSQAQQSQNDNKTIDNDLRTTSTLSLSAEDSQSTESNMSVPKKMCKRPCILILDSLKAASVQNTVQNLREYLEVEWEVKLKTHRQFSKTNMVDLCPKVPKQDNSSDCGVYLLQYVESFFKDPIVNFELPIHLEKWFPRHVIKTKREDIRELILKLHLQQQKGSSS
SENP8 block-2: inhibitors of human SENP8 protease. AID 602440. inhibition, % at 20 µM. recombinant SENP8, Nedd8 substrate fluorescence. Q96LD8. 0.64% of 360,000 active; in the data active = inhibition mostly above about 40%, no sharp cut-off; inactive = mostly below about 27%
SENP1 inh: inhibitors of human SENP1 SUMO protease catalytic domain | 0.21% of 360,000 active | recombinant SENP1 catalytic domain, CyPet-SUMO1-YPet FRET cleavage | Q9P0U3 | inhibition, % at 10 µM;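 active = inhibition at least 30% at 10 µM, raw YFP signal under a set limit, fluorescence ratio 0.5 to 1.5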
Target sequence (Q9P0U3 419-644 limits assumed): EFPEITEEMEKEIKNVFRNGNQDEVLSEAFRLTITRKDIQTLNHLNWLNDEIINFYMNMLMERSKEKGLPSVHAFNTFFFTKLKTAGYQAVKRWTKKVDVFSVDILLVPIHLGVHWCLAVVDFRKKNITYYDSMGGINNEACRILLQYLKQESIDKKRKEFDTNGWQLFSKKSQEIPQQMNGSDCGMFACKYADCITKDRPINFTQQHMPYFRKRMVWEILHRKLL
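Test system: hSENP1 catalytic domain, recombinant; Amount: 20 pM final SENP1 enzyme; Medium: Tris pH 8 buffer plus EDTA, NaCl, BME, BSA, NP40, catalase; Schedule: 50 min enzyme reaction, room temperature, light-protected; Technique: FRET fluorescence in CFP and YFP emission channels; Controls: no-enzyme wells low, DMSO-plus-enzyme wells high control.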
SENP6 inh: inhibitors of human SENP6 protease; inhibition, % at 10 µM; 1.8% of 330,000 active; Q9GZR1; AID 2599; Recombinant SENP6 catalytic domain, aminoluciferin luminescence;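 active = inhibition above about 50% at the single tested dose, limit read from the data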
SENP8 inh conf: confirmation of human SENP8 protease inhibitors. 15% of 1,400 active. purified SENP8, Nedd8-AMC/pro-Nedd8 cleavage fluorescence, 30 min. inhibition, % at 25 µM. shares compounds with SENP8 block-2. AID 624319; in the data active = inhibition mostly above about 39%, no sharp cut-off; inactive = mostly below about 34%
SENP1 inh conf: confirmation of human SENP1 SUMO protease inhibitors; shares compounds with SENP1 inh; recombinant SENP1, CyPet-SUMO1-YPet FRET cleavage; 34% of 520 active; inhibition, % at 10 µM; AID 651678; in the data active = inhibition mostly above about 35%, no sharp cut-off; inactive = mostly below about 32%
SENP1 kin conf: SENP1 (human) inhibition, kinetic confirmation; shares compounds with SENP1 inh; recombinant SENP1, CyPet-SUMO1-YPet FRET kinetic cleavage; inhibition, % at 10 µM; 26% of 520 active; AID 651690; in the data active = inhibition mostly above about 32%, no sharp cut-off; inactive = mostly below about 29%
Numbers stand for hits; - = inactive; . = not tested or not shown; ! = not confirmed by another sample. Most compounds without a hit are left out; they make up all but 2.6% or so of the library.

SMILES	SENP8 block-1	Platelet DG rel	SENP7 inh	SENP8 block-2	SENP1 inh	SENP6 inh	SENP1 inh conf	SENP1 kin conf	others
N=c1oc2ccc([N+](=O)[O-])cc2cc1C(=O)NCc1ccccc1	-	-	-	-	57	-	60	-
C/C(=N\NC(=O)c1ccccc1F)c1ccc2c(c1)Nc1ccccc1S2	-	-	-	-	35	-	60	39
Cc1ccc(CNS(=O)(=O)c2c(C)[nH]c(C)c2C(=O)N2CCCCC2)cc1	-	-	-	-	-	-	.	.
CCOC(=O)CSc1nc2cc(C)ccc2cc1C#N	-	-	-	-	54.7	-	-	-
COC(=O)c1c(NC(=O)/C=C/c2ccc3c(c2)OCO3)sc(C)c1C	-	-	-	-	-	-	.	.
O=C(Cn1c(O)c(/C=C2\C=Nc3ccccc32)sc1=O)Nc1ccc2c(c1)OCO2	-	-	-	-	46	-	-	-
CCS(=O)(=O)N1CCN(c2cnn(-c3ccccc3)c(=O)c2Cl)CC1	-	-	-	-	-	-	.	.
O=C(OCCc1cc2ccccc2c(=O)o1)c1ccco1	-	.	-	-	-	-	.	.
COc1ccc(/C=N/N2C(=O)CSC2=S)cc1Br	-	-	-	-	40	-	46	31
O=C(Cc1n[nH]c(=O)[nH]c1=O)N/N=C/c1c(O)ccc2ccccc12	-	-	-	-	39	-	-	-
Cc1csc(=NC(=O)c2ccccc2)n1C	-	-	-	-	-	-	.	.
CCOc1cccc(C(=O)Nc2cccc(C(C)=O)c2)c1	-	-	-	-	-	-	.	.
Cc1cc(Br)ccc1-n1[nH]c(C)c(C=Nc2cccc3nsnc23)c1=O	-	-	-	54	40	-	-	-	SENP8 inh conf=-
COc1cc(Nc2nc3c(N)cc(C(F)(F)F)cc3nc2-c2ccccc2)cc(OC)c1OC	.	.	.	-	46	.	-	-
CC1=Nc2ccccc2N=C(N)C1c1ccccc1 (stereo not given)	-	-	-	-	35.5	-	-	-
CN1CC=C2C(C#N)=C(N)C(C#N)(C#N)C(c3cccc(Cl)c3Cl)C2C1 (stereo not given)	-	-	-	-	-	-	.	.
CCOc1ccc(/C=N/NC(=O)c2ccccc2NC(=O)c2ccc(OC)cc2)cc1	-	-	-	-	-	-	.	.
COC(=O)/C=c1/s/c(=C(\C#N)C(=O)NCc2ccco2)n(-c2ccc(C)cc2)c1=O	-	-	-	-	37	-	-	-
O=[N+]([O-])c1ccc(C[n+]2cccc3ccccc32)cc1	-	-	-	-	-	-	.	.
O=[N+]([O-])c1ccc(C=NNc2ccccc2)cc1	.	.	.	44	72	.	59	43	SENP8 inh conf=-
COc1ccc2oc(=O)c(/C(N)=N/NC(=O)c3ccncc3)cc2c1	-	-	-	-	36.6	-	-	-
CC(=O)Nc1ccc(Nc2cc(N3CCOCC3)c3nonc3c2[N+](=O)[O-])cc1	-	-	-	-	-	-	.	.
CSc1ccccc1OCc1cc(C(=O)N(C)Cc2cnccn2)no1	-	-	-	-	-	-	.	.
CCOC(=O)Cn1c(=O)oc2cc(S(=O)(=O)NC(C)c3ccccc3)ccc21 (stereo not given)	-	-	-	-	-	-	.	.
CSc1c(C#N)c(N)nc2sc(C(=O)c3ccccc3)c(N)c12	-	-	-	-	65	-	57	40
SMILES	SENP8 block-1	Platelet DG rel	SENP7 inh	SENP8 block-2	SENP1 inh	SENP6 inh	SENP1 inh conf	SENP1 kin conf	others
Cc1c(/C=N/NC(=O)CNc2ccccc2)c2ccccn2c1C(=O)c1ccc(Cl)cc1	-	-	-	-	30.6	-	-	-
CCOC(=O)c1nc(-c2ccccc2)oc1N1CCOCC1	-	-	-	-	-	-	.	.
C/C(=N\NC(=O)c1ccc(O)cc1)c1ccc2c(c1)Nc1ccccc1S2	-	-	-	-	70	-	86	56
O=C1C2=C(SCCS2)C(=O)N1CCCO	-	-	-	-	54	-	48	-
CCOc1ccc(C(=O)Nc2cc(NC(=O)c3ccc(OCC)c(Cl)c3)cc(C(=O)O)c2)cc1Cl	-	-	-	-	-	-	.	.
O=[N+]([O-])c1ccc(N2CCN(Cc3ccccc3)CC2)c2c1no[n+]2[O-]	.	.	.	42	36	.	.	.	SENP8 inh conf=83
COc1ccccc1C(C)Nc1ccc(S(=O)(=O)N2CCN(C)CC2)cc1[N+](=O)[O-] (stereo not given)	-	.	-	39.1	-	-	.	.	SENP8 inh conf=-
O=C(CC1OC(=O)c2ccccc21)Nc1cccc(S(=O)(=O)N2CCCCCC2)c1 (stereo not given)	-	-	-	-	-	-	.	.
O=C(CN1C(=O)COc2ccc(S(=O)(=O)N3CCCC3)cc21)NCc1ccccn1	-	-	-	-	-	-	.	.
CCOC(=O)c1c(=O)n(O)c2ccc(C)cc2[n+]1[O-]	-	-	-	-	47	-	-	-
Cc1oc2c(CN3CCCCC3)c(O)ccc2c(=O)c1-c1ccc(Cl)cc1	-	-	-	-	-	-	.	.
Nc1ccc2c(c1)-c1ccc(F)cc1C2=O	.	.	.	-	82	.	49	-
CCC1CCCCN1CCCNS(=O)(=O)c1ccc2c(c1)oc(=O)n2C (stereo not given)	-	-	-	-	31	-	-	-
COc1ccc2c(Cl)c(-c3nnc4n3CCCCC4)sc2c1	-	-	-	48	-	-	.	.	SENP8 inh conf=-
Cc1ccc2n(n1)c(=O)c(Cc1ccccc1)c([O-])[n+]2-c1ccccc1	-	-	-	-	35	-	53	35
CN(N=Cc1cccc2cccnc12)c1ccc([N+](=O)[O-])cc1[N+](=O)[O-]	.	.	.	41	31	.	35	-	SENP8 inh conf=-
Cc1c(C=NNC(=O)c2ccc(Br)cc2)c2ccccn2c1C(=O)c1ccncc1	-	.	-	-	50	-	-	-
O=C(O)CCCC(=O)Nc1cccc2cccnc12	-	-	-	-	34	-	-	-
COc1ccc(C(NC(=O)CN2CCCCCC2)c2ccc(OC)cc2)cc1	-	-	-	-	-	-	.	.
COC(=O)C1=C(C)N(CCCC(=O)O)C(=O)NC1c1cccc(OC)c1 (stereo not given)	-	-	-	-	-	-	.	.
N#C/C(C(=O)N1CCOCC1)=C1/SC(Cc2ccccc2)C(=O)N1c1ccccc1 (stereo not given)	-	-	-	-	37	-	-	-
COc1ccc(Cl)cc1Nc1nc(-c2sc(NC(=O)c3ccccc3)nc2C)cs1	-	-	-	.	.	-	.	.
O=C(CSc1nnc(NC(=O)c2ccc(F)cc2F)s1)NC1CC1	-	-	-	-	-	-	.	.
CC(=O)Oc1ccc(N2C(=O)C3C(C2=O)C(C(=O)c2ccc(Cl)cc2)N2CCCC32)cc1 (stereo not given)	-	-	-	-	60.6	-	85.6	44.9
CCOC(=O)c1c(NC(=O)c2cc(-c3ccc(O)cc3)on2)sc(C(C)=O)c1C	-	-	-	-	31	-	-	-
